The source made the active and inactive calls. The calls are words filed in the database; no cut-off is given here. Where a SMILES comes first, the peptide text is derived from it.
Columns and labels:
[1] = system: C2C12; assay: Upregulation of SIRT1 mRNA expression in mouse C2C12 cells at 50 uM measured after 24 hrs by qRT-PCR analysis; type: functional, cell-based
In short: (§1)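 C2C12 seeded at 2×10^5 cells/well, grown to 90% confluence, then differentiated 2 days in DMEM with 2% horse serum. Treated 24 h with compound (10–50 µM), DMSO, or resveratrol 50 µM (positive control). SIRT1 mRNA measured by qRT-PCR (40 cycles, 95/60 °C), GAPDH reference, ΔΔCt vs DMSO. Triplicate; mean ± S.E.M.; one-way ANOVA with Tukey.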

[2] = system: Escherichia coli; assay: Antimicrobial activity against Escherichia coli U541 assessed as diameter of inhibition zone measured after 24 hrs by disc diffusion assay; type: functional
In short: (§2)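 Bacteria grown in Mueller Hinton broth at 37 °C for 24 h and adjusted to 0.5 McFarland. 6 mm paper discs loaded with 2 µg compound (20 µL) placed on Mueller Hinton agar spread with the suspension, then incubated 37 °C for 24 h. Inhibition-zone diameter measured including the disc. Blank 5% DMSO discs as negative control. Triplicate.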

[3] = system: Cryptococcus neoformans; assay: Antimicrobial activity against Cryptococcus neoformans IFM 40215 assessed as diameter of inhibition zone measured after 24 hrs by disc diffusion assay; type: functional
In short: (§3)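 Yeasts pre-cultured on YPD agar at 37 °C for 24 h, suspended in Mueller Hinton broth and adjusted to 0.5 McFarland. 6 mm discs carrying 2 µg compound (20 µL) laid on Mueller Hinton agar spread with the fungal suspension, then incubated 37 °C for 24 h. Zone diameter read including the disc. 5% DMSO discs as negative control. Triplicate.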

[4] = system: C2C12; assay: Upregulation of SIRT1 mRNA expression in mouse C2C12 cells at 50 uM measured after 24 hrs by qRT-PCR analysis relative to control; type: functional; in short: as §1
[5] = system: Nakaseomyces glabratus; assay: Antimicrobial activity against Candida glabrata IFM 40217 measured after 24 hrs by disc diffusion method; type: functional, organism-based; in short: as §3
[6] = system: Candida parapsilosis; assay: Antimicrobial activity against Candida parapsilosis IFM 40218 measured after 24 hrs by disc diffusion method; type: functional, organism-based; in short: as §3
[7] = system: Staphylococcus aureus; assay: Antimicrobial activity against methicillin-resistant Staphylococcus aureus N315 measured after 24 hrs by disc diffusion method; type: functional, organism-based
In short: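 Disc diffusion on Müller Hinton agar. MRSA N315 grown in Müller Hinton broth at 37 °C for 24 h, then adjusted to McFarland 0.5. Sterile 6 mm paper discs loaded with 20 µL (2 µg) of compound. Incubation at 37 °C for 24 h. Read-out is inhibition zone diameter including the disc. Negative control was discs with 5% DMSO. Triplicate; mean ± S.E.M.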

[8] = system: Bacillus subtilis; assay: Antimicrobial activity against Bacillus subtilis HA101 measured after 24 hrs by disc diffusion method; type: functional, organism-based; in short: as §2
[9] = system: Candida albicans; assay: Antimicrobial activity against Candida albicans IFM 40213 measured after 24 hrs by disc diffusion method; type: functional, organism-based; in short: as §3
[10] = system: [Candida] auris; assay: Antimicrobial activity against Candida auris JCM 15448 measured after 24 hrs by disc diffusion method; type: functional, organism-based; conditions: Candidozyma auris; in short: as §3
[11] = system: Enterococcus faecalis; assay: Antimicrobial activity against Enterococcus faecalis JCM7783 measured after 24 hrs by disc diffusion method; type: functional, organism-based; in short: as §2
[12] = system: Meyerozyma guilliermondii; assay: Antimicrobial activity against Candida guilliermondii TIMM 0260 measured after 24 hrs by disc diffusion method; type: functional, organism-based; in short: as §3

Q: How did the Activity [1] turn out when Oc1ccc(/C=C/c2cc(O)cc(O)c2)cc1 was run?
A: Its Activity is “Active”.

Q: Which “diameter of the inhibition zone (DIZ)” value [2] does the source give for CC[C@H](C)[C@@H]1NC(=O)[C@H](C(C)C)NC(=O)[C@@H]2CCCN2C(=O)[C@H]([C@@H](C)CC)NC(=O)[C@H](CC(C)C)NC(=O)[C@@H]2CCCN2C(=O)[C@@H]2CCCN2C(=O)[C@H](CC(C)C)NC1=O (cyclo(ILPPLIPV)) here?
A: The value was 9.4 mm.

Q: And the “diameter of the inhibition zone (DIZ)” value [3]?
A: The value was 7.7 mm.

Q: What about the “fold change (FC)” value [4] of the same compound?
A: Its value is 1.5.

Q: How did the Activity [5] turn out when CC[C@H](C)[C@@H]1NC(=O)[C@H](CC(C)C)NC(=O)[C@@H]2CCCN2C(=O)[C@@H]2CCCN2C(=O)[C@H](CC(C)C)NC(=O)[C@H](C(C)C)NC(=O)[C@H](C(C)C)NC(=O)[C@@H]2CCCN2C1=O (cyclo(IPVVLPPL)) was run?
A: The Activity was “inactive”.

Q: What about the Activity [6] of the same compound?
A: Its Activity is “inactive”.

Q: What about the Activity [7] of the same compound?
A: Its Activity is “inactive”.

Q: What about the Activity [8] of the same compound?
A: The Activity was “inactive”.

Q: What about the Activity [9] of the same compound?
A: The Activity was “inactive”.

Q: What about the Activity [2] of the same compound?
A: Its Activity is “inactive”.

Q: What about the Activity [10] of the same compound?
A: Its Activity is “inactive”.

Q: And the Activity [3]?
A: The Activity was “inactive”.

Q: What about the Activity [11] of the same compound?
A: The Activity was “inactive”.

Q: What about the Activity [12] of the same compound?
A: The Activity was “inactive”.
